Laboratory results reported in ChEMBL document CHEMBL4828745, “Discovery and Structure-Activity Relationships of Quinazolinone-2-carboxamide Derivatives as Novel Orally Efficacious Antimalarials” (J Med Chem, 2021).

Columns and labels:
[1] = Stability in human plasma assessed as compound remaining at 1000 ng/ml after 2 hrs by LC-MS analysis; type: ADME, cell-free; details: read-out: Stability
How it was run: (§1)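 Pooled plasma (human, 3 donors; or male Sprague Dawley rat) spiked to nominal 1000 ng/mL, with at most 0.2% DMSO and 0.4% acetonitrile final. Held at 37 °C with timed aliquots. LC-MS against matrix standards with diazepam internal standard. Percent remaining is relative to the 5 min sample.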

[2] = system: Plasmodium falciparum; assay: Antimalarial activity against Plasmodium falciparum Dd2 MMV048 mutant harbouring Pf-pi4k assessed as inhibition of parasite growth incubated for […] by [3H]hypoxanthine incorporation assay based liquid scintillation counting method; type: functional, organism-based
How it was run: (§2)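 Genetically engineered P. falciparum lines carried mutations introduced into the Dd2 wild-type strain, which was tested alongside them. Growth inhibition was read by [3H]hypoxanthine incorporation over 72 h. IC50 is the mean of two independent biological replicates. Chloroquine and artesunate served as controls.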

[3] = system: Plasmodium falciparum; assay: Antimalarial activity against Plasmodium falciparum Cam3.1 harbouring Pf-crt, Pf-mdrl,Pf-dhfr, Pf-dhps, pf-kelch13 mutated loci assessed as inhibition of parasite growth incubated for […] by [3H]hypoxanthine incorporation assay based liquid scintillation counting method; type: functional, organism-based
How it was run: (§3)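 Drug-resistant laboratory P. falciparum strains were compared against the sensitive strain NF54. Growth inhibition was read by a modified [3H]hypoxanthine incorporation assay over 72 h. IC50 is the mean of two independent biological replicates. Chloroquine and artesunate served as controls.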

[4] = system: Plasmodium falciparum; assay: Antimalarial activity against Plasmodium falciparum Dd2 […] mutant harbouring Pf-car1 assessed as inhibition of parasite growth incubated for […] by [3H]hypoxanthine incorporation assay based liquid scintillation counting method; type: functional, organism-based; how it was run: as §2
[5] = Cytotoxicity against human HEK293 cells assessed as cell viability incubated for 72 hrs by Alamar blue assay; type: cell-based
How it was run: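 HEK293 cells handled with the same incubation, compound addition and timing as the 72 h parasite assay. Alamar Blue, diluted in growth medium, was incubated 4 h at 37 °C/5% CO2, then 20 h at room temperature before plate read.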

[6] = target: CYP2C9 (Homo sapiens, UniProt P11712); assay: Inhibition of CYP2C9 (unknown origin) at 10 uM by UPLC-MS analysis relative to control; type: ADME
How it was run: (§4)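 Human liver microsomes, using a substrate-specific metabolite approach. Test compound at 1 and 10 μM. Reference inhibitors: furafylline (1A2), sulfaphenazole (2C9), quinidine (2D6), ketoconazole (3A4). Specific metabolites quantified by UPLC-MS. Percent inhibition relative to incubation without inhibitor.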

[7] = target: Voltage-gated inwardly rectifying potassium channel KCNH2 (Homo sapiens, UniProt Q12809); assay: Inhibition of human ERG by QPatch automated patch clamp system
How it was run: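 hERG current recorded on a QPatch automated patch clamp at four concentrations in 0.5-log steps.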

[8] = system: Plasmodium falciparum; assay: Antimalarial activity against Plasmodium falciparum 7G8 harbouring Pf-crt, Pf-mdrl,Pf-dhfr, Pf-dhps mutated loci assessed as inhibition of parasite growth incubated for […] by [3H]hypoxanthine incorporation assay based liquid scintillation counting method; type: functional, organism-based; how it was run: as §3
[9] = Apparent permeability of the compound from apical to basolateral side in human Caco-2 cells at 20 uM measured after 120 mins by LC-MS analysis; type: ADME, cell-based
How it was run: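 Caco-2 monolayers, apical-to-basolateral direction, in pH 7.4 HBSS with 20 mM HEPES on both sides. Donor at nominal 20 μM, 0.1% DMSO final. Flux followed over 120 min. Quantified by LC-MS with mass balance to derive Papp.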

[10] = system: Plasmodium falciparum; assay: Antimalarial activity against Plasmodium falciparum K1 harbouring Pf-crt, Pf-mdrl,Pf-dhfr, Pf-dhps mutated loci assessed as inhibition of parasite growth incubated for […] by [3H]hypoxanthine incorporation assay based liquid scintillation counting method; type: functional, organism-based; how it was run: as §3
[11] = system: Plasmodium falciparum; assay: Antimalarial activity against Plasmodium falciparum TM90C2b harbouring Pf-crt, Pf-mdrl,Pfd-hfr, Pf-cytbQ0 mutated loci assessed as inhibition of parasite growth incubated for […] by [3H]hypoxanthine incorporation assay based liquid scintillation counting method; type: functional, organism-based; how it was run: as §3
[12] = Intrinsic clearance in rat hepatocytes measured per 10^6 cells at 0.25 uM by LC-MS analysis; type: ADME, cell-based, Hepatocyte; details: read-out: CLH
How it was run: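 Compound at 0.25 μM incubated with cryopreserved human or rat hepatocytes (1×10^6 cells/mL) in Krebs–Henseleit buffer at 37 °C. Quenched with acetonitrile containing diazepam. LC-MS quantitation. CLint from the first-order degradation rate constant.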

[13] = system: Plasmodium falciparum; assay: Antimalarial activity against Plasmodium falciparum 3D70087/N9 infected in humanized NODscidlL2Rgamma null mouse model assessed as reduction in parasitemia at 50 mg/kg, po for 4 consecutive days measured after 7 days of post infection relative to control; type: functional; details: 3D70087/N9, po, 96 h, time 4 day
How it was run: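 P. falciparum humanized SCID mouse model. Monosodium tetrahydrate salt given orally at 50 or 100 mg/kg on 4 consecutive days, n = 2 mice per group. Parasitemia read at day 7 post infection versus untreated controls.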

[14] = system: Plasmodium falciparum; assay: Antimalarial activity against Plasmodium falciparum Dd2 DDD498 mutant harbouring Pf-cytB assessed as inhibition of parasite growth incubated for […] by [3H]hypoxanthine incorporation assay based liquid scintillation counting method; type: functional, organism-based; how it was run: as §2
[15] = system: Plasmodium falciparum; assay: Antiplasmodial activity against asexual blood stage Plasmodium falciparum 3D7 (MR4) infected in erythrocytes assessed as parasite reduction ratio at 10 times of IC50 concentration treated up to 120 hrs measured after 21 days of serial dilution; type: functional; details: time hrs <=120
How it was run: (§5)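 Samples taken every 24 h and washed free of drug. Viable parasites counted by limiting dilution: 3-fold serial dilutions, four independent series, growth scored at 21 days and confirmed at 28 days.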

[16] = Toxicity in SCID mouse infected with Plasmodium falciparum 3D70087/N9 at 50 to 100 mg/kg, po for 4 consecutive days measured after 7 days of post infection; type: organism-based; details: in vivo, 96 h, dose 50-100 mg/kg, time 4 day
[17] = Ratio of drug level in whole blood to plasma in Sprague-Dawley rat by LC-MS analysis; type: ADME, cell-free; details: whole blood and plasma
How it was run: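 Apparent whole-blood-to-plasma partitioning measured in vitro in rat blood.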

[18] = system: Plasmodium falciparum; assay: Antiplasmodial activity against asexual blood stage Plasmodium falciparum 3D7 (MR4) infected in erythrocytes assessed as parasite clearance time for 99.9% organism; type: functional; how it was run: as §5
[19] = Stability in Sprague-Dawley rat plasma assessed as compound remaining at 1000 ng/ml after 2 hrs by LC-MS analysis; type: ADME, cell-free; details: read-out: Stability; how it was run: as §1
[20] = system: Plasmodium falciparum; assay: Antimalarial activity against wild type Plasmodium falciparum Dd2 assessed as inhibition of parasite growth incubated for […] by [3H]hypoxanthine incorporation assay based liquid scintillation counting method; type: functional, organism-based; how it was run: as §2
[21] = system: Plasmodium falciparum; assay: Antimalarial activity against Plasmodium falciparum Dd2 DSM265 mutant harbouring […] assessed as inhibition of parasite growth incubated for […] by [3H]hypoxanthine incorporation assay based liquid scintillation counting method; type: functional, organism-based; how it was run: as §2
[22] = target: CYP3A4 (Homo sapiens, UniProt P08684); assay: Inhibition of CYP3A4 (unknown origin) at 10 uM by UPLC-MS analysis relative to control; type: ADME; how it was run: as §4
[23] = Intrinsic clearance in mouse liver microsomes at […] by LC-MS/MS analysis; type: ADME, Microsome
How it was run: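 Liver microsomes (human, mouse or rat) at 0.4 mg/mL protein, 37 °C, with an NADPH-regenerating system. Compound at 0.25 or 0.5 μM. Acetonitrile/diazepam quench, LC-MS quantitation. CLint from the first-order degradation rate constant.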

[24] = system: Plasmodium falciparum; assay: Antiplasmodial activity against liver stage Plasmodium falciparum NF54 sporozoites infected in human hepatocytes assessed as maximal parasite killing measured after 96 hrs by schizont assay relative to control; type: functional

CYP2C9, sequence (P11712 whole entry): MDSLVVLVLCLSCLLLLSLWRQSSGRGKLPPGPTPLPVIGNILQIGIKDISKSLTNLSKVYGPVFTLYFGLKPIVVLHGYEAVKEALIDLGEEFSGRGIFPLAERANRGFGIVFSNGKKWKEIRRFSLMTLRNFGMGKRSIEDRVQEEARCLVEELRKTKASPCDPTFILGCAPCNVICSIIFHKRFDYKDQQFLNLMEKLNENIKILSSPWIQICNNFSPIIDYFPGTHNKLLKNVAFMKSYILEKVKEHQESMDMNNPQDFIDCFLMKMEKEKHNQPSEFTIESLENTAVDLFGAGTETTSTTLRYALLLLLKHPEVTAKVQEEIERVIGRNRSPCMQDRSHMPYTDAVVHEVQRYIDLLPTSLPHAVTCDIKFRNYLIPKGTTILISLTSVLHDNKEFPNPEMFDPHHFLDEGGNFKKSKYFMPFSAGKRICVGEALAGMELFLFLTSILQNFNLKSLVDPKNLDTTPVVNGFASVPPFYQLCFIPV
CYP3A4, sequence (P08684 whole entry): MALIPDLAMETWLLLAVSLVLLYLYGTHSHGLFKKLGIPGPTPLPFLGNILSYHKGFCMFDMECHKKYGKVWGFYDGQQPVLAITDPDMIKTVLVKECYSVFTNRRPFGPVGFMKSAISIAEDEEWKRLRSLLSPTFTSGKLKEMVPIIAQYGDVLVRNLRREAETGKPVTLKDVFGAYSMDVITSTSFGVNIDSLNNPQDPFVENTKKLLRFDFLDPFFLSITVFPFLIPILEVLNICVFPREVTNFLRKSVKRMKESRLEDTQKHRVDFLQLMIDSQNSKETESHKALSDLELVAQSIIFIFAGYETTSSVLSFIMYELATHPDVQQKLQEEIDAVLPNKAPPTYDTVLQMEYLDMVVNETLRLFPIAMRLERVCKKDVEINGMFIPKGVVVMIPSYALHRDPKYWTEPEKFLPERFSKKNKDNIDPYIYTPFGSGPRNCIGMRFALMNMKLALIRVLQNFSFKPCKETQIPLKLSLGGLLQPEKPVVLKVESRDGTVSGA
Voltage-gated inwardly rectifying potassium channel KCNH2, sequence (Q12809 whole entry): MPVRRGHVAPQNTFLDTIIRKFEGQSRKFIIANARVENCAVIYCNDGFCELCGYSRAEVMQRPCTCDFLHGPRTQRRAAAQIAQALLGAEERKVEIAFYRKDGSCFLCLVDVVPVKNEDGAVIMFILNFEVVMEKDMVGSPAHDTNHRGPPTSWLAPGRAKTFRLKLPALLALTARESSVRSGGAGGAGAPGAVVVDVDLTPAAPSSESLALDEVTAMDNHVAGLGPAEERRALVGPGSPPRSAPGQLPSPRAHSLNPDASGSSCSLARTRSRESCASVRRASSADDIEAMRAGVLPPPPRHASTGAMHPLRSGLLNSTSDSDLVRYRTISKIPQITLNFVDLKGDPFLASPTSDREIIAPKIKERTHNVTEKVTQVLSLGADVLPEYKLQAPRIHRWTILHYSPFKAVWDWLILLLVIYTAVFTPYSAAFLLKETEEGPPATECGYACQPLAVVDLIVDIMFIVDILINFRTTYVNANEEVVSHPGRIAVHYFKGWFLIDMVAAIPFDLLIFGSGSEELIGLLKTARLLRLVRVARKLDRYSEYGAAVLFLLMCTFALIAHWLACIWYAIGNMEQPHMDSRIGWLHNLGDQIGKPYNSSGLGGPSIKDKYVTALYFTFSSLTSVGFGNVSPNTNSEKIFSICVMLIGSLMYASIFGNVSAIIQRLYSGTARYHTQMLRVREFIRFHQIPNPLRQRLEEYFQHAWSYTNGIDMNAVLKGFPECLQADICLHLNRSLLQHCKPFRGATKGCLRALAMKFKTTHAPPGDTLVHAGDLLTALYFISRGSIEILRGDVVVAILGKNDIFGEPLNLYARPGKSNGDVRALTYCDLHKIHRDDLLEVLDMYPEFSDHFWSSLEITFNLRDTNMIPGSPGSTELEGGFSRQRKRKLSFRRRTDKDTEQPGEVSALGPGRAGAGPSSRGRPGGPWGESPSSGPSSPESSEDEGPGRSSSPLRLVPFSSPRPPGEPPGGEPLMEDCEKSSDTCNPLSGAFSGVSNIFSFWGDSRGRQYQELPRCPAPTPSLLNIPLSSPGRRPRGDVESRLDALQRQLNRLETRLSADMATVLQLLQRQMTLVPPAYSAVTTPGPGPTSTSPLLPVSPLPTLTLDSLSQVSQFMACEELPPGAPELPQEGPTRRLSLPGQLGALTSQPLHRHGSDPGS

In the case of `CCc1cccc(CNC(=O)c2nc3cccc(COCc4ccc(C(=O)O)cc4)c3c(=O)[nH]2)c1`, the remaining at 2 h, 1000 ng/ml [1] is reported as 100%, the IC50 [2] is reported as 27 nM and the IC50 [3] is reported as 31 nM. It also gave an IC50 [4] of 18 nM, a CC50 at 72 h [5] of over 40000 nM and an inhibition at 10 µM [6] of 55%. It also gave an IC50 [7] of over 30000 nM, an IC50 [8] of 16 nM and a Papp A→B at 2 h, 20 µM [9] of 35 ×10⁻⁶ cm/s. It also gave an IC50 [10] of 31 nM, an IC50 [11] of 24 nM and a hepatocyte CLint at 0.25 µM [12] of 6 µL/min/1e6 cells. For the same molecule, the inhibition in vivo at 50 mg/kg [13] was 65%, the IC50 [14] was 19 nM and the Ratio [15] was 4.6. The Activity [16] was “Non-Toxic”, the blood plasma ratio [17] was 0.62 and the Time [18] was 32 h. For the same molecule, the remaining at 2 h, 1000 ng/ml [19] was 93.4%, the IC50 [20] was 33 nM and the IC50 [21] was 23 nM. It also gave an inhibition at 10 µM [22] of under 10%, a CLH [23] of 183 uL/ml.millig and an Emax [24] of 50%.
